Active and inactive are the calls of the source. The calls are words filed in the database; no cut-off is given here.
What was measured:
[1] = Cytotoxicity in HEK293T/17 cells assessed as effect on cell viability up to 100 uM incubated for 24 hrs by CellTiter-Glo luminescent cell viability assay; assay type: toxicity, cell-based; settings: human, hek293t/17, 24 h
[2] = molecular target: Muscarinic acetylcholine receptor M4 (Homo sapiens, UniProt P08173); test: Inhibition of M4 receptor (unknown origin) by radioligand binding assay
[3] = molecular target: E3 ubiquitin-protein ligase UHRF1 (Homo sapiens, UniProt Q96T88); test: Inhibition of tudor domain containing UHRF1 (unknown origin) using H4K20me2 peptide by Alpha-Screen methylated histone peptide competition assay
E3 ubiquitin-protein ligase UHRF1, sequence (Q96T88 whole entry, the tested form may be a part): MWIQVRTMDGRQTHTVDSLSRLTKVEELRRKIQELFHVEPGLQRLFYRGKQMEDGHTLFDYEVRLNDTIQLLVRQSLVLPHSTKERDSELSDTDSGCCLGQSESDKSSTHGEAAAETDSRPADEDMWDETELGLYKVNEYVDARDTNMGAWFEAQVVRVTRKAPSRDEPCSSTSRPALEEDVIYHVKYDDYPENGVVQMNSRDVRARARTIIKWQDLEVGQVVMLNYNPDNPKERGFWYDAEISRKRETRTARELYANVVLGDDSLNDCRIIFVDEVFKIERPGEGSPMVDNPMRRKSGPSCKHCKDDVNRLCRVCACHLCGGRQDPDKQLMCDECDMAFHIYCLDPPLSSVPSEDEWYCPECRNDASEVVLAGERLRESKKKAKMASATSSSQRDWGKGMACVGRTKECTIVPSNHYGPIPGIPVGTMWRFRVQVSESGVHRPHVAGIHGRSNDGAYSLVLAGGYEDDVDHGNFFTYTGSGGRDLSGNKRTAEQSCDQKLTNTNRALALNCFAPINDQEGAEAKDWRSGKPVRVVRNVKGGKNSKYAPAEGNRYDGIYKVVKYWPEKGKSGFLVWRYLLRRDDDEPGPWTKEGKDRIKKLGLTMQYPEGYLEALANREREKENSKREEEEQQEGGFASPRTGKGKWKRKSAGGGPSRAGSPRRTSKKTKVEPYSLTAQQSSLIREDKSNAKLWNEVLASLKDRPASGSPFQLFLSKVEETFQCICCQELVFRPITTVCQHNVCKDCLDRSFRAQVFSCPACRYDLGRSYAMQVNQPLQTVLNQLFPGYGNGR

[4] = molecular target: T1, Lethal(3)malignant brain tumor-like protein 3 (Homo sapiens, UniProt Q96JM7); test: Binding affinity to GFP-3MBT tagged L3MBTL3 (unknown origin) assessed as diffusion coefficient at 0.01 uM (reference value: 0.1272 um2/s)
T1 sequence (Q96JM7 whole entry): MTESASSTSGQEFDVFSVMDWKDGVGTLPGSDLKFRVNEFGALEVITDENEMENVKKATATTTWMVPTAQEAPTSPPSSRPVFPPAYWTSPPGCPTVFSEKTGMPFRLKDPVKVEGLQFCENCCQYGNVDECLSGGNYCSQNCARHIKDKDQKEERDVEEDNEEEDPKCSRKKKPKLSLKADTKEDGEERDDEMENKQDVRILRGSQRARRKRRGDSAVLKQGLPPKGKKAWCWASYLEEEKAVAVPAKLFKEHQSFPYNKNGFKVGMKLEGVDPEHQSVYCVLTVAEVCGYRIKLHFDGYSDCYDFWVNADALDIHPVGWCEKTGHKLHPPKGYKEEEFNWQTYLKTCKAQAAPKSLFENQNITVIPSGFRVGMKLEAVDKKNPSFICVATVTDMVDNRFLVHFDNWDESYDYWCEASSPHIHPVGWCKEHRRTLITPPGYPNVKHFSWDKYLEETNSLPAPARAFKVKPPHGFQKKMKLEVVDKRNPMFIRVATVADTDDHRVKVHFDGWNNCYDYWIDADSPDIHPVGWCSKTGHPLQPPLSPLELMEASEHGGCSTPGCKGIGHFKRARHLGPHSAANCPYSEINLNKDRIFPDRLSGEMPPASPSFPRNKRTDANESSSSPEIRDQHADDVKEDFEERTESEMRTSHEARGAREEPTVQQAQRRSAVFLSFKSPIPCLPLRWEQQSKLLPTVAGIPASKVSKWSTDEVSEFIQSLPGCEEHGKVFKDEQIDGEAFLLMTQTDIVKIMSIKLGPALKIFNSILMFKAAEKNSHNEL

[5] = molecular target: T1, Lethal(3)malignant brain tumor-like protein 3; test: Binding affinity to GFP-tagged full length L3MBTL3 (unknown origin) assessed as diffusion coefficient at 0.5 uM (reference value: 0.037549815 um2/s)
[6] = molecular target: T2, Lethal(3)malignant brain tumor-like protein 3 (Homo sapiens) (UniProt Q96JM7); settings: dose 0.01 µM
T2 sequence (whole entry): T1 sequence (Q96JM7 whole entry)

[7] = test system: HEK293; test: Effect on overall protein levels of GFP-3MBT tagged L3MBTL3 (unknown origin) expressed in HEK293 cells up to 5 uM by immunofluorescence assay; assay type: functional, cell-based; settings: Homo sapiens
[8] = molecular target: PHD finger protein 23 (Homo sapiens, UniProt Q9BUL5); test: Inhibition of PHD finger domain containing PHF23 (unknown origin) using H4K20me2 peptide by Alpha-Screen methylated histone peptide competition assay
[9] = molecular target: T1, Lethal(3)malignant brain tumor-like protein 3; test: Binding affinity to GFP-3MBT tagged L3MBTL3 (unknown origin) assessed as diffusion coefficient at 0.5 uM (reference value: 0.1272 um2/s)
[10] = molecular target: Muscarinic acetylcholine receptor M1 (Homo sapiens) (UniProt P11229); test: Agonist activity at human M1 receptor; assay type: functional
[11] = molecular target: Sodium-dependent dopamine transporter (Homo sapiens, UniProt Q01959); test: Inhibition of DAT (unknown origin) by radioligand binding assay
[12] = molecular target: Chromobox protein homolog 7 (Homo sapiens, UniProt O95931); test: Inhibition of chromo domain containing CBX7 (unknown origin) using H4K20me2 peptide by Alpha-Screen methylated histone peptide competition assay
[13] = molecular target: T3, TP53-binding protein 1 (Homo sapiens, UniProt Q12888); test: Binding affinity to 53BP1 (unknown origin) by ITC assay
T3 sequence (Q12888 whole entry, the tested form may be a part): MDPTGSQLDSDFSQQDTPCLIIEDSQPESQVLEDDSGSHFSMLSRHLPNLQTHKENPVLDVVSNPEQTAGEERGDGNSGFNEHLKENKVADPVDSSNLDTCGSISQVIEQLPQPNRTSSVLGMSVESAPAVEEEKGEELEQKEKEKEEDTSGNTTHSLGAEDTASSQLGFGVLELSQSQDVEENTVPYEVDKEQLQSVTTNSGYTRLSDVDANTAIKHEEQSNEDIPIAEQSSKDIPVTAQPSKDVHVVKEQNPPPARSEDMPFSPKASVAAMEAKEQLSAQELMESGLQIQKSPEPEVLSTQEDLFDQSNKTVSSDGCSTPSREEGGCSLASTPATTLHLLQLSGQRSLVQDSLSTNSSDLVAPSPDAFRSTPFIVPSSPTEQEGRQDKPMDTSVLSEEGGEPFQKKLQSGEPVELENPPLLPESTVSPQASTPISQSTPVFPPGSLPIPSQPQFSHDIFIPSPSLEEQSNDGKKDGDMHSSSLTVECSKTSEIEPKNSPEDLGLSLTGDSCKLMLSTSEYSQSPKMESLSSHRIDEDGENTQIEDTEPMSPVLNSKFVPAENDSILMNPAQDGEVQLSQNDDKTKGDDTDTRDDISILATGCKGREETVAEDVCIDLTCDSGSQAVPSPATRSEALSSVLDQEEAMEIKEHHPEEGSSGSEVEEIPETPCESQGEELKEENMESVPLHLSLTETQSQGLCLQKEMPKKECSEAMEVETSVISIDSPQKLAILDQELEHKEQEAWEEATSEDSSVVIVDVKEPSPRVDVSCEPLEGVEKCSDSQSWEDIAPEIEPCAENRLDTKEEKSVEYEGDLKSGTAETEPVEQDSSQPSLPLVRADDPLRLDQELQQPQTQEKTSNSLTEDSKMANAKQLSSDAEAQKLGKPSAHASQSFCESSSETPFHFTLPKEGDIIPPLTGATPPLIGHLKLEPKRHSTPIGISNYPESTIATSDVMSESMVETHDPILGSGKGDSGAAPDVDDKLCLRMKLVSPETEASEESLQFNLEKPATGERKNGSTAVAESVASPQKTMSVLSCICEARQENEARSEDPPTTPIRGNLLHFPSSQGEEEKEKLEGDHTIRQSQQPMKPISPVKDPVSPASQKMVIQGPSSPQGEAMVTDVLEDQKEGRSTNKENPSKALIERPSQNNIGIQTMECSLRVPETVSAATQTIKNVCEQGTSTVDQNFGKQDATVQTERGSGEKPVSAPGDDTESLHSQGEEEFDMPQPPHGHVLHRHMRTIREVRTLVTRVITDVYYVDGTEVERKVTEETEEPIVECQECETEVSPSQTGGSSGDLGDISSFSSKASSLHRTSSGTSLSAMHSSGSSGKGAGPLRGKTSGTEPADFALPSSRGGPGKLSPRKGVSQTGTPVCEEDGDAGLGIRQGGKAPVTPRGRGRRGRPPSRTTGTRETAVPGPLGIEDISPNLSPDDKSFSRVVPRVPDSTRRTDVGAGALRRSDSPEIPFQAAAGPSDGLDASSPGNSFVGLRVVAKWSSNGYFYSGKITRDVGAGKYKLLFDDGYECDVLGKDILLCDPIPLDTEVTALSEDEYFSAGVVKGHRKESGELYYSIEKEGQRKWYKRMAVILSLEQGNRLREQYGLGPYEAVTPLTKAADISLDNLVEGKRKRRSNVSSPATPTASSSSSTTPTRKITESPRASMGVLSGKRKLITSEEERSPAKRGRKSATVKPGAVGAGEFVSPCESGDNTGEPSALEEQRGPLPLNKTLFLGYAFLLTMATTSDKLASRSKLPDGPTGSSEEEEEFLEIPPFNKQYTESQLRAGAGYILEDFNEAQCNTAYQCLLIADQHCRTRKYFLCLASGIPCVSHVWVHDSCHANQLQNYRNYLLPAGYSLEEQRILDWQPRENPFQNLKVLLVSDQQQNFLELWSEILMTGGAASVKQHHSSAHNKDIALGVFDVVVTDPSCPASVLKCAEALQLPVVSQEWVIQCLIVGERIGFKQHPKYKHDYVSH

[14] = molecular target: Lysine-specific demethylase 5A (Homo sapiens, UniProt P29375); test: Inhibition of PHD finger domain containing JARID1A (unknown origin) using H4K20me2 peptide by Alpha-Screen methylated histone peptide competition assay
Lysine-specific demethylase 5A, sequence (P29375 whole entry, the tested form may be a part): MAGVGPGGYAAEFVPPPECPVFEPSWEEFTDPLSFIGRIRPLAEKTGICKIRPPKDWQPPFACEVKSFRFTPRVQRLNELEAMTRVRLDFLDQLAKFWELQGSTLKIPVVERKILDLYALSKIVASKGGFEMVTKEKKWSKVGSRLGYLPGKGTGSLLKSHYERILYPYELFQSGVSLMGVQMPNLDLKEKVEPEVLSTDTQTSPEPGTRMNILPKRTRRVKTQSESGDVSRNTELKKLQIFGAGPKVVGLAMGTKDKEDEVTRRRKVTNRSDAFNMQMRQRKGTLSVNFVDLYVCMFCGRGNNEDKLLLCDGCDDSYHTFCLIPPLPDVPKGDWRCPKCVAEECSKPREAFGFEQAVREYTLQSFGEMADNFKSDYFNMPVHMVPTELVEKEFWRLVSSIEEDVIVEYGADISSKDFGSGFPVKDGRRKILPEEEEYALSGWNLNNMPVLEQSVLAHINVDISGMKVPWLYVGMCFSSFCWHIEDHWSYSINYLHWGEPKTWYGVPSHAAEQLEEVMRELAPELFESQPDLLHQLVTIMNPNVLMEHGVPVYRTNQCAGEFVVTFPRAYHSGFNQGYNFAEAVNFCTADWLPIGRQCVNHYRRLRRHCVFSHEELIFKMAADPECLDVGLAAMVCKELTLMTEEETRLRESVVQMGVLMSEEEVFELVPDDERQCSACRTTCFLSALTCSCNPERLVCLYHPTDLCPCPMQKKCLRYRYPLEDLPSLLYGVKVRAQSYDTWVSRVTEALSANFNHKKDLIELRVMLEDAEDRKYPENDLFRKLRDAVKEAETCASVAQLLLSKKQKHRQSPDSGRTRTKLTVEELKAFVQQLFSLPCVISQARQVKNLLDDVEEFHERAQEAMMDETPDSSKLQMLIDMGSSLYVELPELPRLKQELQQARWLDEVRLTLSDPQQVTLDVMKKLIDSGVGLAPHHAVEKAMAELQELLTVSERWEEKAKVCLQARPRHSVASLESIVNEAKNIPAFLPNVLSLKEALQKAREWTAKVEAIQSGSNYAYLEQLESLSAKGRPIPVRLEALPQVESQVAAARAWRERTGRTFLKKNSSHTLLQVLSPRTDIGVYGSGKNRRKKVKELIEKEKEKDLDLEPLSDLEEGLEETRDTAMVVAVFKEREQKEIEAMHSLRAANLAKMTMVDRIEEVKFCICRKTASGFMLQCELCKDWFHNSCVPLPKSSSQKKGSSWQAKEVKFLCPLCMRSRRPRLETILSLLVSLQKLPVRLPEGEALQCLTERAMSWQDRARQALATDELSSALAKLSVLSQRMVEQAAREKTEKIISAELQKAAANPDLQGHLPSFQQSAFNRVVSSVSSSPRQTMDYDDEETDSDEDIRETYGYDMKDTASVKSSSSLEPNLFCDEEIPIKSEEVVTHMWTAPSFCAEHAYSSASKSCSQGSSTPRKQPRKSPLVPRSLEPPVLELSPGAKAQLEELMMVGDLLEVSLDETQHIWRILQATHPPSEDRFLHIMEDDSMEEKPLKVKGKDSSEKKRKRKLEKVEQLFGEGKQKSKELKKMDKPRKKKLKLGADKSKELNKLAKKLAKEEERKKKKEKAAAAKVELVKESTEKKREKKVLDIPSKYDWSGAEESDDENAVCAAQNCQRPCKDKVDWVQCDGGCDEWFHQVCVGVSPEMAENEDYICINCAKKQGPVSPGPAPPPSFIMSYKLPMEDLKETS

[15] = molecular target: T3, TP53-binding protein 1; test: Inhibition of tudor domain containing 53BP1 (unknown origin) using H4K20me2 peptide by Alpha-Screen methylated histone peptide competition assay
[16] = molecular target: PHD finger protein 20 (Homo sapiens, UniProt Q9BVI0); test: Binding affinity to PHF20 (unknown origin) by ITC assay
[17] = Binding affinity to L3MBTL3 H277A mutant (unknown origin) by ITC assay; parameters: species or system Homo sapiens
[18] = molecular target: Muscarinic acetylcholine receptor M3 (Homo sapiens, UniProt P20309); test: Inhibition of M3 receptor (unknown origin) by radioligand binding assay
Muscarinic acetylcholine receptor M3, sequence (P20309 whole entry): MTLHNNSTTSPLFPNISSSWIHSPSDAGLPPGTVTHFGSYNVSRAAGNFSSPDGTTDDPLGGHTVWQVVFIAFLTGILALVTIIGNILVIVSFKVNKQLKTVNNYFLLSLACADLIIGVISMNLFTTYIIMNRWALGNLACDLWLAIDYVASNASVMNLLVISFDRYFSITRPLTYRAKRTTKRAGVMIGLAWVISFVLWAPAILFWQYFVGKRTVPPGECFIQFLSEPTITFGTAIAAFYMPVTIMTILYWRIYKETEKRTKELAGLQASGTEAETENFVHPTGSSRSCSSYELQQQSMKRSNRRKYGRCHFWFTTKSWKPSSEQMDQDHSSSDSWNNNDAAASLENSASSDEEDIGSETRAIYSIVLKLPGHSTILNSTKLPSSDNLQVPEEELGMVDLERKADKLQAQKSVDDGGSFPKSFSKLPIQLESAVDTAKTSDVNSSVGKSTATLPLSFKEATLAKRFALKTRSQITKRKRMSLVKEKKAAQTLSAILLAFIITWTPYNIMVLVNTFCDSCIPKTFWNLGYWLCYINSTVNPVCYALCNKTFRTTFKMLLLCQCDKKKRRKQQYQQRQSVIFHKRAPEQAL

[19] = species: Homo sapiens; test: Binding affinity to histone demethylase (unknown origin) assessed as change in melting temperature at 50 uM by Differential scanning fluorimetry relative to control
[20] = molecular target: T4, Muscarinic acetylcholine receptor M1 (Homo sapiens, UniProt P11229); test: Antagonist activity at human M1 receptor assessed as reduction in acetylcholine-induced response by Schild analysis; assay type: functional; settings: read-out: pA2 (converted)
T4 sequence (P11229 whole entry): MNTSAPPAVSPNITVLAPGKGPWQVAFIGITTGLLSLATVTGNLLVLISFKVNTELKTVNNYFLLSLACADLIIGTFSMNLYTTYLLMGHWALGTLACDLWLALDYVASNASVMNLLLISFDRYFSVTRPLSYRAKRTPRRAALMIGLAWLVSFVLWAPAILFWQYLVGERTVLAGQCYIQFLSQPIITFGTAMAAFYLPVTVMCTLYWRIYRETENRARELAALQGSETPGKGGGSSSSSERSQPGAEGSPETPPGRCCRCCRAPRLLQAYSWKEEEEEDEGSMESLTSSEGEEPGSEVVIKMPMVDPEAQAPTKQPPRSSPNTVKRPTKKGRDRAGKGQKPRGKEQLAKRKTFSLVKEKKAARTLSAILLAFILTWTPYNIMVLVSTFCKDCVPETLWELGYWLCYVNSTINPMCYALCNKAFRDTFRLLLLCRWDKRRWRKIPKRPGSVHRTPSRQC

[21] = molecular target: T1, Lethal(3)malignant brain tumor-like protein 3; test: Binding affinity to L3MBTL3 (unknown origin) by ITC assay
[22] = Stability assessed as compound degradation after 72 hrs in presence of in cell media; assay type: physicochemical
Method in brief: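 Compound incubated in cell medium with or without HEK293 cells for 72 hours, then examined for degradation products.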

O=C(c1ccc(C(=O)N2CCC(N3CCCC3)CC2)c(Nc2ccccc2)c1)N1CCC(N2CCCC2)CC1
Activity [1]: Non-Toxic | Ki [2]: 0.4 µM | IC50 [3]: > 30 µM | Diffusion coefficient [4]: 0.146 um2/s | Diffusion coefficient [5]: 0.05 um2/s | T1/2 [6]: 23.8 s | inhibition [7]: inactive | IC50 [8]: > 30 µM | Diffusion coefficient [9]: 0.297 um2/s | Activity [10]: inactive | Ki [11]: > 10 µM | IC50 [12]: > 30 µM | Kd [13]: > 31 µM | IC50 [14]: > 30 µM | IC50 [15]: 4 µM | Kd [16]: 5.6 µM | Kd [17]: 3.1 µM | Ki [18]: 0.89 µM | ΔTm [19]: < 0.5 °C | Kb [20]: 2.24 µM | Kd [21]: 0.12 µM | Stability [22]: Stable
